Only some compounds are listed: those with a hit (about 2.4% of all), similar ones and a draw of the others.
sPLA2-III inh = Inhibits HGIII-sPLA2 liposome hydrolysis, primary screen. AID 743126. QFRET BODIPY PC-A2 liposome hydrolysis, fluorescence. hit rate 0.56% among 370,000. Q9NZ20. inhibition, % at 12.2 µM;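 active means inhibition above mean plus 3 SD of compounds lying within the high and low control bounds, cut at about 19% in these data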;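 further: 0% = median of test compound wells and 100% = no enzyme DMSO wells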
Target sequence (Q9NZ20 whole entry, looked up): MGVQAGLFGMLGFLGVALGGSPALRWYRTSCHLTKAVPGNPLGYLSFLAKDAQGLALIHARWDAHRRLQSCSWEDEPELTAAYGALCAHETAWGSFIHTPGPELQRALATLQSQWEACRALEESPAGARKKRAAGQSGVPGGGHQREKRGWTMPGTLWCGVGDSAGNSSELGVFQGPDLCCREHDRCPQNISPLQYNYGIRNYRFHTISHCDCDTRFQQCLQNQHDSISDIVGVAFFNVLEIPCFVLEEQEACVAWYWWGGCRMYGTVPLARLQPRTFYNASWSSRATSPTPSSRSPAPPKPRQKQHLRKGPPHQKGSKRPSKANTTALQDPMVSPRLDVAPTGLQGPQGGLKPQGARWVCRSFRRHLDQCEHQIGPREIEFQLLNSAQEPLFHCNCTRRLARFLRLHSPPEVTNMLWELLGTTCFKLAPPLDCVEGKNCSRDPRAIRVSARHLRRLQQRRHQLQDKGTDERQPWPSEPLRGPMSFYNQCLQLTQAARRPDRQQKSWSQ
VIM-2 inh = inhibitors of Pseudomonas aeruginosa VIM-2 metallo-beta-lactamase; AID 1527; inhibition, % at 5.6 µM; purified VIM-2, nitrocefin hydrolysis, epi-absorbance fluorescence; hit rate 0.89% among 290,000;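 active means inhibition above the mean of all tested compounds plus 3 SD, cutoff set per screening run, cut at about 7.5% in these data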;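 further: red hydrolysis product quenches plate fluorescence so inhibitors raise well fluorescence; 0% = enzyme with DMSO and 100% = DMSO without enzyme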
IMP-1 inhibitor = blocks Pseudomonas aeruginosa IMP-1 metallo-beta-lactamase | purified IMP-1, nitrocefin hydrolysis, epi-absorbance fluorescence | inhibition, % at 5.6 µM | hit rate 0.45% among 290,000 | AID 1556;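 active means inhibition above the mean plus 3 SD of all compounds in the same screening run, cut at about 4.5% in these data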;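 further: 0% = IMP-1 with DMSO and 100% = DMSO wells lacking enzyme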
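Assay system: purified IMP-1; Quantity: IMP-1 0.2 nM before substrate addition; Medium: HEPES buffer pH 7.1 with ZnSO4 and Brij 35; Incubation: 15 min enzyme–compound preincubation, then 25 min nitrocefin reaction, 25 °C; Signal: fluorescence quenching readout, ex 480/em 530 nm; Controls: DMSO with and without IMP-1; Repeats: singlicate testing.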
M18AAP inhibitor = PfM18AAP enzyme inhibition | inhibition, % at 7.35 µM | hit rate 1.2% among 290,000 | recombinant PfM18AAP, H-Glu-NHMec fluorogenic cleavage;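 active means inhibition above the campaign mean inhibition over all tested compounds plus 3 SD, cut at about 28% in these data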;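 further: 0% = plate median of test compound wells and 100% = 2 mM ZnCl2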
sPLA2 confirm = human GIII-sPLA2 inhibition, confirmation; hit rate 34% among 2,000; recombinant hGIII-sPLA2, BODIPY PC-A2 QFRET fluorescence; shares compounds with sPLA2-III inh; inhibition, % at 12.2 µM;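 active means mean inhibition across triplicates above the hit cutoff set in the earlier primary screen, cut at about 19% in these data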;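 further: 0% = enzyme with DMSO and 100% = DMSO wells lacking enzyme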
535nm interf = 535nm fluorescence interference, HGIII-sPLA2 counter-screen. shares compounds with sPLA2-III inh. BODIPY FL product fluorescence interference, QFRET. inhibition, % at 12.2 µM. hit rate 8.5% among 2,000. AID 743282;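 active means average inhibition above the solvent-only control mean plus 3 SD, cut at about 6% in these data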;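 further: 0% = DMSO with substrate plus product and 100% = DMSO with substrate alone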
BODIPY interf DR = counter-screen for HGIII-sPLA2 inhibitors: 535nm fluorescence interference, dose response. IC50, µM. shares compounds with sPLA2-III inh. BODIPY FL product fluorescence interference, cell-free. AID 743455. 240 tested, under 10 active;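 active means IC50 at or below 10 µM; inactive means IC50 above 10 µM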
* = called active by the depositor; · = no result shown; ! = not confirmed by another sample.

SMILES | sPLA2-III inh | VIM-2 inh | IMP-1 inhibitor | M18AAP inhibitor | sPLA2 confirm | 535nm interf | others
O=C1C(=O)N(c2nccs2)C(c2ccccc2)/C1=C(\O)c1ccc2c(c1)OCCO2 (centres undefined) | · | 4 | 2 | 4 | · | ·
COC(=O)C1CN(Cc2cn(Cc3ccc(OC)cc3)nn2)CCS(=O)(=O)N1Cc1ccc(C)cc1 (centres undefined) | -5 | · | · | · | · | ·
Cc1ccc(C)c(N2CCN(C(=O)CCCN3C(=S)NC(C)(C)CC3C)CC2)c1 (centres undefined) | 22* | -2 | -4 | 5 | 21* | -26
O=C1C=CC(=O)N1c1ccc2c(c1)C(NC(=O)C(F)(F)F)c1ccccc1-2 (centres undefined) | 19* | · | · | · | 4 | -4
S=c1[nH]nc(COc2ccccc2)n1Cc1ccccc1 | 27* | 0 | -2 | 27 | 19 | 5
COc1ccc(Cl)cc1C(Nc1cccnc1)c1ccc2cccnc2c1O (centres undefined) | 31* | -1 | -2 | -4 | 35* | -3 | BODIPY interf DR=>122
CCNC(=S)NNC(=O)CSc1nc2ccccc2c(=O)n1-c1ccc(Cl)cc1 | 32* | · | · | · | 25* | 4
O=C(N/N=C/c1cc(Br)cc(Cl)c1O)c1ccc2c(c1)OCO2 | 19 | · | · | · | · | ·
Cc1cccc(NNC(=S)Nc2c(C)cccc2C)c1 | 19* | -2 | -4 | 30* | 29* | -4 | BODIPY interf DR=>122
O=C(NCCO)C1(C(=O)C2CC2)CC(c2ccccc2C(F)(F)F)=NO1 (centres undefined) | 1 | · | · | · | · | ·
Cn1cnc(S(=O)(=O)N2CCN(C(c3ccccc3)c3ccccc3)CC2)c1 | 0 | 1 | -1 | -12 | · | ·
O=C(c1ccc(NC(=S)Nc2ccc(Cl)c(Cl)c2)cc1)N1CCCC1 | 20* | -2 | -2 | -10 | 6 | -3
CC(C)C[C@H]1CN([C@@H](Cc2ccccc2)CN2CCC[C@H]2CN2C(=O)C(=O)NC[C@@H]2Cc2ccc(O)cc2)C(=O)C(=O)N1CC1CCCCCC1 | -7 | · | · | · | · | ·
COc1ccc(Oc2cccc3c2S(=O)(=O)N(C2CC2)C[C@@H](COCc2ccccc2)O3)cc1 | 2 | · | · | · | · | ·
Oc1ccc(CCc2ccccc2)c2cccnc12 | 26* | · | · | · | 21* | -3
c1ccc(-c2nccnc2-c2ccccc2)cc1 | 22* | -1 | -3 | -16 | 3 | -4
CN(C)C(=O)NC1c2ccccc2-c2ccccc21 | -1 | 0 | -1 | -2 | · | ·
COc1ccc(Cl)cc1-c1n[nH]c(=S)n1C | 24* | -2 | -2 | 27 | 16 | -2
Cc1ccc(C)c(N2CCN(S(=O)(=O)c3c(C)noc3/C=C/N(C)C)CC2)c1 | 23* | -3 | -1 | 10 | 29* | -8 | BODIPY interf DR=>122
COc1ccc(C(=O)C2CCCN(C(=O)Cc3c(C)noc3C)C2)cc1OC (centres undefined) | -2 | -1 | -3 | 3 | · | ·
COc1ccc(S[C@]2(C(=O)NC3CC3)CC(=O)N[C@@H]2c2ccc(OC)cc2)cc1 | 11 | · | · | · | · | ·
CCCCOC(=O)/C=C/c1ccc(OC(=O)OC)c(OC(=O)OC)c1 | -9 | -3 | -2 | -6 | · | ·
COc1ccc(CNC(=O)C2(C)Cc3c(-c4cccc(NC(C)=O)c4)ccnc3O2)cc1OC (centres undefined) | 6 | · | · | · | · | ·
O=C(NNc1ccccc1[N+](=O)[O-])Nc1ccccc1 | · | 0 | -4 | 11 | · | ·
Cc1ccc(S(=O)(=O)N2CCCCC2)cc1NC(=O)COC(=O)c1ccc(=O)[nH]c1 | -11 | · | · | · | · | ·
SMILES | sPLA2-III inh | VIM-2 inh | IMP-1 inhibitor | M18AAP inhibitor | sPLA2 confirm | 535nm interf | others
COC(=O)C1=C(C)N(Cc2ccc(C(F)(F)F)cc2)C(=NCc2cccc(C(F)(F)F)c2)NC1c1ccccc1C(F)(F)F (centres undefined) | -14 | · | · | · | · | ·
S=c1[nH]cc(-c2ccc(Cl)cc2)n1Cc1ccccc1 | 24* | -5 | 0 | -4 | 9 | 2
C=C(C)COC(=O)c1ccccc1C(=O)OCC1(C)CO1 (centres undefined) | 6 | · | · | · | · | ·
Cc1cc(Br)cc(C)c1NC(=O)c1ccccc1[N+](=O)[O-] | 21* | 1 | 0 | -8 | 4 | -7
CC(=O)OC1C=CCC2C(=O)c3cccc(O)c3C(O)C12 (centres undefined) | 8 | · | · | · | · | ·
Cc1cc(C)cc(OCCCN2CCC(C(O)(c3ccccc3)c3ccccc3)CC2)c1 | -22 | · | · | · | · | ·
CCN1CCN(CC(=O)Nc2ccc(Cl)c(Cl)c2)C(=O)C1=O | -5 | -4 | -5 | 4 | · | ·
Cc1ccc(C)c(NC(=O)c2ccc(CS(=O)(=O)Cc3ccccc3C)o2)c1 | -13 | · | · | · | · | ·
Fc1ccc(NC(=S)Nc2nccs2)cc1 | 23* | -4 | -4 | 10 | 28* | -3 | BODIPY interf DR=>122
CS/C(N)=N/N=C/c1c(O)ccc2ccccc12 | 23* | -4 | -4 | 15 | 28* | 0
Oc1ccccc1/C=N/NC(=S)NCCc1ccccc1 | 20* | -2 | -2 | 29* | 21* | 7.3*
N#Cc1cc(NC2CCCC2)c([N+](=O)[O-])cc1C#N | 25* | -3 | -2 | 4 | 8 | -1
Cc1ccc(O)c(CNc2cccc3cccnc23)c1 | 3 | -2 | -2 | 18 | · | ·
CC(C)C[C@H](NC(=O)c1nc[nH]c1C(=O)N[C@@H](CC(C)C)C(=O)OC(C)(C)C)C(=O)OCc1ccccc1 | -12 | -2 | -3 | 2 | · | ·
O=C(NC(=S)NNC(=O)c1ccccc1O)c1ccccc1 | 31* | 3 | -2 | 30* | 25* | -3
OC(c1ccccc1)(c1ccccc1)C1CCN(CCCOc2ccc(Cl)cc2)CC1 | -15 | · | · | · | · | ·
O=[N+]([O-])C1=CC=C2C(=NC3(CCCCC3)N2O)C1=NC1CCCCC1 | 19* | -4 | -3 | 0 | 25* | -3
Cc1nn(C)c(C(=O)NNC(=S)NC2CCCCC2)c1Br | 23* | -6 | -3 | 15 | 22* | -3
Nc1cc(N)c2c(c1)C(=O)c1ccccc1-2 | 20* | · | · | · | 38* | 4 | BODIPY interf DR=>122
O=C(CCc1ccccc1)NC(c1cccs1)c1cc(Cl)c2cccnc2c1O (centres undefined) | 23* | -3 | -5 | 11 | 15 | 4
CCOC(=O)CCC(NC(=O)CCCC(=O)NC(CCC(=O)OCC)C(=O)OCC)C(=O)OCC (centres undefined) | 22* | -2 | -2 | -2 | 1 | -6
COc1cc(S(=O)(=O)n2c(C)nc3ccccc32)ccc1F | 20* | -2 | -5 | -1 | 6 | -5
COc1ccc(/C=C2\SC(=O)N(CC(=O)NNC(=O)c3ccccc3O)C2=O)cc1OC | 21* | -3 | -2 | 3 | 17 | 2
Cc1sc2ncnc(N/N=C/c3cccc(O)c3)c2c1C | -24 | -1 | -3 | 4 | · | ·
CC(=O)Nc1ccc(CN(C)c2c(C)nc3ccc(C(=O)NC4CCN(Cc5ccccc5)CC4)cn23)cc1 | 2 | · | · | · | · | ·

High-throughput results deposited in PubChem by The Scripps Research Institute Molecular Screening Center.
